“Also recorded” adds a separate entry of the source. Read-outs that look alike come from different tables or passages of the source. Bounds are passed on as bounds.

This is an account of results in paper PMC7684765 (Journal of medicinal chemistry, 2020).

For data set [1], the system named is MES-induced seizures. As to the kind of experiment: Maximal electroshock. The class given is in vivo. The following applies: MES model, mouse, ip, 350 mg/kg. Summed up: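 Male CF-1 mice, 8 per group per dose, received test compound ip as a suspension in 0.5% HPMC, 1 h before stimulation. Tetracaine (0.5%) in electrolyte was applied to the eyes. A 60 Hz, 50 mA alternating current was delivered through corneal electrodes […]. Animals without hindlimb tonic extension were scored protected. Results are given as N/F, and ED50 was calculated by probit analysis.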

For data set [2], the system named is HT-22 neuronal cells. Kind of data set: HT-22 cell toxicity study. The class given is cell-based. The following applies: up to 50 μM. In outline: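 HT-22 neuronal cells were grown in high-glucose DMEM with 10% FBS and 1% antibiotic-antimycotic at 37 °C and 5% CO2. Cells were seeded at 2000 per well. After 12 h, serially diluted test compound was added for 48 h. […] Readings were background-subtracted and normalized to control wells.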

For data set [3], the system named is 6 Hz 44 mA mouse seizure model. Kind of data set: 6 Hz 44 mA mouse seizure test. It counts as in vivo. Particulars: ip, 400 mg/kg.
Data set [4] has as its system motor impairment (mouse rotarod assay). As to the kind of experiment: Behavioral toxicity in mice. It counts as in vivo. Particulars: acute (~1h) observation period, dose up to 800 mg/kg.
In data set [5] the test system is recurrent epileptiform discharges (REDs) in brain slices from the kainite-induced status epilepticus model. As to the kind of experiment: Spontaneous recurrent epileptiform discharges. Particulars: brain slices in vitro.
For data set [6], the system named is 6 Hz 32 mA mouse seizure model. Kind of data set: 6 Hz 32 mA mouse seizure test. The class given is in vivo. The following applies: ip.
Data set [7] concerns s.c. PTZ mouse model. Kind of data set: Subcutaneous pentylenetetrazole. The class given is in vivo. Particulars: ip, 450 mg/kg, 1 h. In outline:
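Test compound was suspended in 0.5% HPMC and given ip to male CF-1 mice, 8 per group per dose. One hour later, 85 mg/kg PTZ was injected subcutaneously into the midline of the neck. Mice showing no spasms or twitching were scored protected.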

Data set [8] can be described thus: Lethality and other treatment effects in mice seizure models. The class given is in vivo. Particulars: CF-1, mouse, in vivo, intraperitoneal.
The subject of data set [9] is mice. The description is as above. The following applies: mice. It counts as in vivo.
Data set [10] can be described thus: PAINS exclusion assay. It counts as physicochemical. The following applies: up to 24 h.
Data set [11] can be described thus: Pharmacokinetics in mice. The class given is in vivo. Particulars: Mus musculus, read-out: free EC50 in mice.
In data set [12] the test system is ATP levels in HT-22 cells. The following applies: 5 μM; cited from earlier work.
Data set [13] deals with zebrafish. The following applies: cited from earlier work.
Data set [14] concerns 6 Hz 44 mA mouse seizure model. The following applies: cited from earlier work.
Data set [15] deals with 6 Hz 32 mA mouse seizure model. The following applies: 6 Hz 32 mA mouse model, at 15 min; cited from earlier work.
For data set [16], the system named is PTZ-induced seizures in zebrafish larvae. The following applies: 20 μM; cited from earlier work.
For data set [17] the following is noted: two hours; cited from earlier work.
In data set [18] the test system is 6 Hz mouse seizure model at 22 mA. As to the kind of experiment: 6 Hz 22 mA mouse seizure model. It counts as in vivo. Particulars: up to 400 mg/kg.

Consider `CC(C)CCNC1=CC(=O)c2ccccc2C1=O` [3d, 2-(isopentylamino)naphthalene-1,4-dione], for which the seizure protection entry in data set [1], in [3] and in data set [6] (400 mg/kg) was “full protection” each time. In addition, the “toxicity in HT-22 cells (in words)” value in data set [2] was “do not display obvious toxicity; also recorded: does not show obvious toxicity”. For the same compound, in [4], the “motor impairment (mouse rotarod assay)” value is “does not show signs of major motor impairment”. Besides, the “effect on spontaneous REDs” value in [5] is given as “does not attenuate”. Also, the “ED50 value (EC50)” value in data set [6] (time of test 1 h) was 152.7 mg/kg. The animals protected in data set [7] is on record as 6 out of 8. This compound also came in with an LD50 at 24 h in data set [8] of over 800 mg/kg. Besides, the “doses lethal in some animals” value in data set [9] (after electric stimulation, after 24h (data not shown)) was “greater than 500 mg/kg”. Also, the “other effects of treatment observed” value in data set [9] (at time of treatment and ~1 h observation period (data not shown)) is “writhing (abdominal constriction); also recorded: discolored urine and lethargy”. Further, in [10], the “reaction with 2-mercaptoethanol (Michael reaction)” value is listed as “does not react”. In addition, in data set [11], the EC50 was about 123 nM.

As to `CC1=CC(=O)c2ccccc2C1=O` [VK3], the “effect on ATP levels” value in data set [12] is recorded as “can increase ATP levels”. The lethal dose in data set [13] was 7 µM. In addition, in data set [10], the “reaction with 2-mercaptoethanol (Michael reaction)” value was “rapidly reacts”.

`C#CCNC1=CC(=O)c2ccccc2C1=O` [2h]: the “effect on ATP levels” value in data set [12] is “can increase ATP levels”. Besides, the seizure protection result in data set [14] (6 Hz 44 mA mouse model) was “no longer protective; also recorded: did not show any protection”; in data set [15] it was “full protection”. Besides, in [16], the anti-seizure activity entry was “clear anti-seizure activity”. In addition, the toxicity result in [13] (20 μM) was “no observable toxicity”. Also, in data set [17], the “stability in mouse serum” value is recorded as “no catabolic conversion”.

Consider `CC[C@@H](C(N)=O)N1CCCC1=O` [Levetiracetam], for which the “6 Hz 44 mA ED50” value in data set [14] (6 Hz 44 mA seizure model) is recorded as “over 1000 mg/kg”.

`O=C1C=C(NCCC2CCC2)C(=O)c2ccccc21` [3l, 2-((2-cyclobutylethyl)amino)naphthalene-1,4-dione]: the “toxicity in HT-22 cells (in words)” value in data set [2] is on record as “do not display obvious toxicity”. Further, in [18], the seizure protection entry is “without full seizure protection”.
